According to PubChem BioAssay:
Calls of active or inactive are those of the source.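 Rule for the calls, unless noted: active = GFP response above 150% of the DMSO level; inconclusive = fewer than 70 events counted for a yeast strain; inactive = the rest.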

How the values were obtained:
[1] = RPL19A-GFP modulators, yeast TOR pathway, confirmation, cell-based, S. cerevisiae, flow cytometry, cherry picks, mother/daughter gates (AID 2270;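 active = GFP response below 50% of the DMSO control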); details: S. cerevisiae RPL19A-GFP strain, 3 h, at 10 µM, stronger effect = lower value, 100 = same GFP as DMSO wells
[2] = LAP4-GFP expression modulators in yeast, confirmation, cell-based, cherry picks, flow cytometry, mother/daughter gates (AID 2271;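 active = GFP response above 150% of the DMSO control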;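 note: ratio of sample to DMSO plate mean so 100% equals DMSO level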); details: S. cerevisiae LAP4-GFP strain, 3 h, at 10 µM, stronger effect = higher value, 100 means same as DMSO control
How it was run: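 Test system: GFP-fusion yeast strain / Amount: 0.2 OD600 cells / Buffer or medium: SC medium / Dosing: 10 µM single dose / Incubation: compound exposure 3 h at 30 °C, end-over-end rotation / Detection: HT flow cytometry, GFP fluorescence channel / Evaluation: median GFP fluorescence as percent of plate-mean DMSO wells / Control set: DMSO-only negative wells, rapamycin 400 ng/mL positive wells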

[3] = modulators of MEP2-GFP levels in yeast, confirmation, S. cerevisiae, flow cytometry GFP, cherry picks (AID 2272;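 active = GFP response above 150% of the DMSO control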;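 note: ratio of well signal to plate DMSO mean so 100% equals DMSO level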); details: S. cerevisiae MEP2-GFP strain, 3 h, at 10 µM, stronger effect = higher value
[4] = AGP1-GFP expression modulators, hit retest, confirmation, cell-based, flow cytometry, S. cerevisiae, cherry picks (AID 2273);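 note: median GFP channel fluorescence over the whole cell population gate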; details: S. cerevisiae AGP1-GFP strain, 3 h, at 10 µM
[5] = modulators of CIT2-GFP expression in yeast, confirmation, S. cerevisiae, GFP fusion, cherry picks, mother/daughter gates (AID 2274); details: S. cerevisiae CIT2-GFP strain, flow cytometry, 3 h, at 10 µM, stronger effect = higher value
[6] = measured here: daughter cell gate
[7] = measured here: mother cell gate
[8] = measured here: daughter cell gate response
[9] = measured here: mother cell gate response

Row | Structure (SMILES) | GFP response vs DMSO [1] | GFP response vs DMSO [1, 6] [%] | GFP response vs DMSO [1, 7] [%] | GFP response relative to DMSO [2] | GFP response relative to DMSO [2, 8] [%] | GFP response relative to DMSO [2, 9] [%] | GFP response vs DMSO [3] | GFP response, % of DMSO [4] | GFP response, % of DMSO [5] | GFP response, % of DMSO [5, 6] [%] | GFP response, % of DMSO [5, 7] [%]
1 | CCCCCCc1cc2cc(-c3nnc(-c4ccccc4OC)o3)c(=O)oc2cc1O | 98.7% (inactive) | 99.3 | 98.4 | 111% (inactive) | 105 | 111 | 106% (inactive) | 99.1% (inactive) | 100% (inactive) | 101 | 98.2
2 | COc1ccccc1-c1noc(CCC(=O)Nc2cccc(C(F)(F)F)c2)n1 | 98.2% (inactive) | 97.9 | 98.5 | 102% (inactive) | 104 | 100 | 107% (inactive) | 102% (inactive) | 100% (inactive) | 101 | 94.4
3 | CCCCN(CC)S(=O)(=O)c1ccc(C(=O)Nc2nnc(COC)o2)cc1 | 96.6% (inactive) | 96.7 | 98.1 | 100% (inactive) | 99.3 | 99.5 | 97.5% (inactive) | 103% (inactive) | 102% (inactive) | 100 | 101
4 | CCOC(=O)Cc1csc(NC(=O)c2sc3nc4cc(C)ccc4cc3c2N)n1 | 98.6% (inactive) | 100 | 89.8 | 104% (inactive) | 92 | 111 | 114% (inactive) | 104% (inactive) | 105% (inactive) | 102 | 104
5 | CC(C)c1nnc(NC(=O)c2nc(S(=O)(=O)Cc3ccccc3F)ncc2Cl)s1 | 98.4% (inactive) | 97.8 | 99.2 | 108% (inactive) | 107 | 107 | 110% (inactive) | 101% (inactive) | 102% (inactive) | 102 | 100
6 | O=C(c1ccc([N+](=O)[O-])o1)N1CCN(c2nc3c(F)cc(F)cc3s2)CC1 | 80.1% (inactive) | 78 | 67.5 | 250% (active) | 169 | 232 | 197% (active) | 102% (inactive) | 142% (inactive) | 108 | 121
7 | O=C1C(Cl)=C(N2CCN(Cc3ccccc3)CC2)C(=O)N1c1ccccc1 | 98.6% (inactive) | 98.4 | 98.5 | 96.2% (inactive) | 95.6 | 96.2 | 100% (inactive) | 97.8% (inactive) | 99.1% (inactive) | 98.1 | 96.6
8 | O=C(NC(=S)NNC(=O)c1cnccn1)c1ccc(F)cc1 | 110% (inactive) | 91.7 | 105 | 259% (active) | 234 | 254 | 104% (inactive) | 92.4% (inactive) | 99.1% (inactive) | 96.5 | 92.3
9 | Cc1cccn2c(=O)c(/C=C(\C#N)C(=O)NCc3ccco3)c(N3CCCC(C)C3)nc12 (stereo not drawn) | 99.8% (inactive) | 99.1 | 99.5 | 96.1% (inactive) | 96.6 | 97.2 | 98.8% (inactive) | 101% (inactive) | 99.7% (inactive) | 100 | 99.7
10 | COc1ccc(/C=C/C(=O)c2c(O)cc(C)oc2=O)c(OC)c1 | 104% (inactive) | 101 | 103 | 102% (inactive) | 101 | 103 | 103% (inactive) | 100% (inactive) | 95.9% (inactive) | 95.6 | 90.7
11 | CCNC(=O)/C(C#N)=C/c1c(N2CCOCC2)nc2ccccn2c1=O | 96.9% (inactive) | 99.3 | 95.4 | 102% (inactive) | 101 | 104 | 103% (inactive) | 102% (inactive) | 100% (inactive) | 101 | 99.3
12 | O=[N+]([O-])c1c(Nc2ccccn2)cc(Cl)c2nonc12 | 139% (inactive) | 86.3 | 129 | 478% (active) | 123 | 522 | 966% (active) | 143% (inactive) | 979% (active) | 103 | 906
13 | O=C(NNC(=S)NC(=O)c1ccco1)c1ccc(F)cc1 | 106% (inactive) | 106 | 105 | 115% (inactive) | 115 | 114 | 115% (inactive) | 104% (inactive) | 107% (inactive) | 116 | 102
14 | O=C(NNC(=S)NC(=O)c1cn(-c2ccccc2)nc1-c1ccccc1)c1ccncc1 | 98% (inactive) | 101 | 94.8 | 143% (inactive) | 125 | 146 | 101% (inactive) | 99.5% (inactive) | 98.6% (inactive) | 103 | 96
15 | CN(Cc1ccccc1)S(=O)(=O)c1ccc(C(=O)Nc2nnc(C3CC3)o2)cc1 | 103% (inactive) | 102 | 105 | 98.2% (inactive) | 99.1 | 97.3 | 96.8% (inactive) | 99.2% (inactive) | 102% (inactive) | 103 | 102
16 | C#CCSc1nncn1C(=O)/C=C/c1ccccc1 | 99.4% (inactive) | 98.6 | 95 | 145% (inactive) | 142 | 153 | 103% (inactive) | 101% (inactive) | 103% (inactive) | 111 | 93.7
17 | CS(=O)(=O)Nc1ccc(C2=NN(S(C)(=O)=O)C(c3ccc4c(c3)OCO4)C2)cc1 (stereo not drawn) | 98.6% (inactive) | 98.4 | 99.4 | 97.4% (inactive) | 102 | 99.3 | 104% (inactive) | 102% (inactive) | 103% (inactive) | 99.7 | 103

Row | Structure (SMILES) | GFP response vs DMSO [1] | GFP response vs DMSO [1, 6] [%] | GFP response vs DMSO [1, 7] [%] | GFP response relative to DMSO [2] | GFP response relative to DMSO [2, 8] [%] | GFP response relative to DMSO [2, 9] [%] | GFP response vs DMSO [3] | GFP response, % of DMSO [4] | GFP response, % of DMSO [5] | GFP response, % of DMSO [5, 6] [%] | GFP response, % of DMSO [5, 7] [%]
18 | O=C(O)c1ccc(N/N=C/c2c(F)cccc2Cl)cc1 | 99.5% (inactive) | 100 | 98.1 | 124% (inactive) | 121 | 124 | 108% (inactive) | 94% (inactive) | 96.4% (inactive) | 92.7 | 94.5
19 | CCOCCCNC(=O)/C(C#N)=C/c1ccc([N+](=O)[O-])o1 | 118% (inactive) | 91.2 | 87.9 | 212% (active) | 132 | 129 | 285% (active) | 122% (inactive) | 182% (active) | 114 | 110
20 | CCOc1ccc(C(C)=O)cc1N1C(=O)C2C3C=CC(O3)C2C1=O (stereo not drawn) | 100% (inactive) | 105 | 95.6 | 136% (inactive) | 132 | 136 | 103% (inactive) | 97.9% (inactive) | 110% (inactive) | 110 | 104
21 | c1ccc(-c2cccc(-c3ccccn3)n2)nc1 | 92.9% (inactive) | 82.8 | 96.9 | 258% (active) | 210 | 268 | 106% (inactive) | 89% (inactive) | 97.8% (inactive) | 87.2 | 100
22 | Cc1ccccc1Sc1ncnc2onc(C)c12 | 98.5% (inactive) | 99 | 96.9 | 97.7% (inactive) | 96 | 97.4 | 106% (inactive) | 104% (inactive) | 98.6% (inactive) | 101 | 98.2
23 | CCCc1nn(-c2ccccc2)c2c1C(c1cccs1)C(C#N)=C(N)O2 (stereo not drawn) | 101% (inactive) | 100 | 102 | 90.2% (inactive) | 92.5 | 95.2 | 95.7% (inactive) | 95.9% (inactive) | 102% (inactive) | 98.1 | 102
24 | NNC(=O)c1ccc(COc2ccc3ccccc3c2)cc1 | 98% (inactive) | 96.1 | 95.7 | 101% (inactive) | 101 | 102 | 99% (inactive) | 94.9% (inactive) | 93% (inactive) | 93.8 | 91.9
25 | CCOC(=O)c1c(C)oc2c1c(C(c1ccncc1)N1CCOCC1)c(O)c1ccccc12 (stereo not drawn) | 102% (inactive) | 109 | 89.6 | 186% (active) | 167 | 180 | 131% (inactive) | 101% (inactive) | 103% (inactive) | 114 | 94.4
26 | O=C(c1ccccc1)c1ccccc1N1C(=O)C=CC1=O | 90.5% (inactive) | 61.6 | 81.2 | 266% (active) | 156 | 263 | 156% (inactive) | 129% (inactive) | 86% (inactive) | 95.2 | 71.8
27 | COc1ccc(-c2nn(-c3ccccc3)cc2C(=O)NC(=S)NNC(=O)c2ccncc2)cc1 | 100% (inactive) | 101 | 98.3 | 105% (inactive) | 108 | 105 | 101% (inactive) | 101% (inactive) | 107% (inactive) | 108 | 104
28 | CCOC(=O)/C=C1\SCC(=O)N1Cc1nnc(-c2ccccc2Br)o1 | 96.2% (inactive) | 97.6 | 96.4 | 90.2% (inactive) | 89.6 | 90.8 | 100% (inactive) | 100% (inactive) | 99.7% (inactive) | 101 | 99.7
29 | COc1ccc(OC)c(S(=O)(=O)ON2C(=O)c3ccccc3C2=O)c1 | 105% (inactive) | 98.3 | 93.8 | 156% (active) | 157 | 158 | 114% (inactive) | 96.9% (inactive) | 102% (inactive) | 119 | 87.5
30 | O=C(Oc1oc(-c2ccco2)nc1C=Nc1ccccc1)c1ccco1 | 104% (inactive) | 106 | 102 | 160% (active) | 147 | 175 | 107% (inactive) | 91.2% (inactive) | 104% (inactive) | 108 | 101
31 | O=C1c2cccc3cccc(c23)C(=O)N1c1nccs1 | 103% (inactive) | 102 | 104 | 116% (inactive) | 117 | 112 | 133% (inactive) | 106% (inactive) | 130% (inactive) | 132 | 131
32 | O=C(O)c1ccc(/C=N/NC(=O)c2ccc(Br)cc2)cc1 | 102% (inactive) | 100 | 102 | 98.2% (inactive) | 95.9 | 98.4 | 101% (inactive) | 99.8% (inactive) | 94.4% (inactive) | 93.8 | 94.4
33 | CN(C(=O)c1cccnc1)c1nc(-c2ccccc2)cs1 | 97.6% (inactive) | 97.3 | 95 | 102% (inactive) | 99 | 102 | 106% (inactive) | 96.1% (inactive) | 98.6% (inactive) | 99.3 | 96
